Measurements: ChEMBL document CHEMBL4689842, “EUbOPEN Chemogenomics Library wave 1” (2021)

Key:
U2OS = assay: Multiplex assay against U2OS; type: toxicity, cell-based; conditions: human
Procedure, shortened: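 Imaging took place on a CQ1 microscope at 37°C and 5% CO2 once compound had been added to live cells stained at seeding with Hoechst33342, BioTracker Green Microtubule Cytoskeleton Dye, MitoTracker Red and Annexin V Alexa Fluor 680. CellPathfinder machine-learning gating classed cells as Hoechst high-intensity objects or normal cells, classed normal cells as having healthy, pyknosed or fragmented nuclei, and classed pyknosed cells as mitotic or apoptotic. Tubulin, mitochondrial-mass and membrane-permeability phenotypes are per cents of the healthy-nucleus cells.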

HEK-293T = assay: Incucyte cell viability with HEK293T; type: toxicity, cell-based; conditions: human, 10 µM, compound concentration 10 uM; further: filed as whole numbers so only -1 and 0 and 1 occur
[1] = 12 h, 1 µM, compound concentration 1 uM, replicate 1
[2] = 12 h, 1 µM, compound concentration 1 uM, replicate 2
[3] = 12 h, 10 µM, compound concentration 10 uM, replicate 1
[4] = 12 h, 10 µM, compound concentration 10 uM, replicate 2
[5] = 24 h, 1 µM, compound concentration 1 uM, replicate 1
[6] = 24 h, 1 µM, compound concentration 1 uM, replicate 2
[7] = 24 h, 10 µM, compound concentration 10 uM, replicate 1
[8] = 24 h, 10 µM, compound concentration 10 uM, replicate 2
[9] = 48 h, 1 µM, compound concentration 1 uM, replicate 1
[10] = 48 h, 1 µM, compound concentration 1 uM, replicate 2
[11] = 48 h, 10 µM, compound concentration 10 uM, replicate 1
[12] = 48 h, 10 µM, compound concentration 10 uM, replicate 2

Nc1nc2c(c(N3CCNCC3)n1)CCC1=C2[C@@H]2CCCC[C@@H]2O1
Population Apoptotic (%) (U2OS; [1]): 34% | Population Fragmented Nuclei (%) (U2OS; [1]): 14% | Population Healthy Nuclei (%) (U2OS; [1]): 66% | Population Hoechst High Intensity Objects (%) (U2OS; [1]): 7% | Population Membrane Permeable-Phenotype (%) (U2OS; [1]): 4% | Population Mitochondria Different-Phenotype (%) (U2OS; [1]): 9% | Population Mitotic Cells (%) (U2OS; [1]): 65% | Population Normal (%) (U2OS; [1]): 92% | Population Tubulin-Different-Phenotype (%) (U2OS; [1]): 7% | Total Cell Count (U2OS; [1]): 167 | Population Apoptotic (%) (U2OS; [2]): 0% | Population Fragmented Nuclei (%) (U2OS; [2]): 20% | Population Healthy Nuclei (%) (U2OS; [2]): 61% | Population Hoechst High Intensity Objects (%) (U2OS; [2]): 15% | Population Membrane Permeable-Phenotype (%) (U2OS; [2]): 8% | Population Mitochondria Different-Phenotype (%) (U2OS; [2]): 27% | Population Mitotic Cells (%) (U2OS; [2]): 100% | Population Normal (%) (U2OS; [2]): 84% | Population Pyknosed Nuclei (%) (U2OS; [2]): 18% | Population Tubulin-Different-Phenotype (%) (U2OS; [2]): 21% | Total Cell Count (U2OS; [2]): 71 | Population Apoptotic (%) (U2OS; [3]): 26% | Population Fragmented Nuclei (%) (U2OS; [3]): 13% | Population Healthy Nuclei (%) (U2OS; [3]): 62% | Population Hoechst High Intensity Objects (%) (U2OS; [3]): 9% | Population Membrane Permeable-Phenotype (%) (U2OS; [3]): 11% | Population Mitochondria Different-Phenotype (%) (U2OS; [3]): 88% | Population Mitotic Cells (%) (U2OS; [3]): 73% | Population Normal (%) (U2OS; [3]): 90% | Population Pyknosed Nuclei (%) (U2OS; [3]): 24% | Population Tubulin-Different-Phenotype (%) (U2OS; [3]): 93% | Total Cell Count (U2OS; [3]): 135 | Population Apoptotic (%) (U2OS; [4]): 27% | Population Fragmented Nuclei (%) (U2OS; [4]): 9% | Population Healthy Nuclei (%) (U2OS; [4]): 68% | Population Hoechst High Intensity Objects (%) (U2OS; [4]): 3% | Population Membrane Permeable-Phenotype (%) (U2OS; [4]): 25% | Population Mitochondria Different-Phenotype (%) (U2OS; [4]): 87% | Population Mitotic Cells (%) (U2OS; [4]): 72% | Population Normal (%) (U2OS; [4]): 96% | Population Pyknosed Nuclei (%) (U2OS; [4]): 21% | Population Tubulin-Different-Phenotype (%) (U2OS; [4]): 92% | Total Cell Count (U2OS; [4]): 106 | Population Apoptotic (%) (U2OS; [5]): 39% | Population Fragmented Nuclei (%) (U2OS; [5]): 15% | Population Healthy Nuclei (%) (U2OS; [5]): 65% | Population Hoechst High Intensity Objects (%) (U2OS; [5]): 4% | Population Membrane Permeable-Phenotype (%) (U2OS; [5]): 7% | Population Mitochondria Different-Phenotype (%) (U2OS; [5]): 4% | Population Mitotic Cells (%) (U2OS; [5]): 60% | Population Normal (%) (U2OS; [5]): 95% | Population Pyknosed Nuclei (%) (U2OS; [5]): 19% | Population Tubulin-Different-Phenotype (%) (U2OS; [5]): 3% | Total Cell Count (U2OS; [5]): 203 | Population Apoptotic (%) (U2OS; [6]): 20% | Population Fragmented Nuclei (%) (U2OS; [6]): 22% | Population Healthy Nuclei (%) (U2OS; [6]): 57% | Population Hoechst High Intensity Objects (%) (U2OS; [6]): 8% | Population Membrane Permeable-Phenotype (%) (U2OS; [6]): 6% | Population Mitochondria Different-Phenotype (%) (U2OS; [6]): 20% | Population Mitotic Cells (%) (U2OS; [6]): 80% | Population Normal (%) (U2OS; [6]): 91% | Population Pyknosed Nuclei (%) (U2OS; [6]): 20% | Population Tubulin-Different-Phenotype (%) (U2OS; [6]): 16% | Total Cell Count (U2OS; [6]): 82 | Population Apoptotic (%) (U2OS; [7]): 40% | Population Fragmented Nuclei (%) (U2OS; [7]): 11% | Population Healthy Nuclei (%) (U2OS; [7]): 45% | Population Hoechst High Intensity Objects (%) (U2OS; [7]): 14% | Population Membrane Permeable-Phenotype (%) (U2OS; [7]): 16% | Population Mitochondria Different-Phenotype (%) (U2OS; [7]): 85% | Population Mitotic Cells (%) (U2OS; [7]): 59% | Population Normal (%) (U2OS; [7]): 85% | Population Pyknosed Nuclei (%) (U2OS; [7]): 43% | Population Tubulin-Different-Phenotype (%) (U2OS; [7]): 75% | Total Cell Count (U2OS; [7]): 140 | Population Apoptotic (%) (U2OS; [8]): 33% | Population Fragmented Nuclei (%) (U2OS; [8]): 8% | Population Healthy Nuclei (%) (U2OS; [8]): 46% | Population Hoechst High Intensity Objects (%) (U2OS; [8]): 2% | Population Membrane Permeable-Phenotype (%) (U2OS; [8]): 22% | Population Mitochondria Different-Phenotype (%) (U2OS; [8]): 79% | Population Mitotic Cells (%) (U2OS; [8]): 66% | Population Normal (%) (U2OS; [8]): 97% | Population Pyknosed Nuclei (%) (U2OS; [8]): 45% | Population Tubulin-Different-Phenotype (%) (U2OS; [8]): 69% | Total Cell Count (U2OS; [8]): 109 | Population Apoptotic (%) (U2OS; [9]): 31% | Population Fragmented Nuclei (%) (U2OS; [9]): 8% | Population Healthy Nuclei (%) (U2OS; [9]): 78% | Population Hoechst High Intensity Objects (%) (U2OS; [9]): 5% | Population Membrane Permeable-Phenotype (%) (U2OS; [9]): 3% | Population Mitochondria Different-Phenotype (%) (U2OS; [9]): 5% | Population Mitotic Cells (%) (U2OS; [9]): 68% | Population Normal (%) (U2OS; [9]): 94% | Population Pyknosed Nuclei (%) (U2OS; [9]): 13% | Population Tubulin-Different-Phenotype (%) (U2OS; [9]): 5% | Total Cell Count (U2OS; [9]): 299 | Population Apoptotic (%) (U2OS; [10]): 40% | Population Fragmented Nuclei (%) (U2OS; [10]): 19% | Population Healthy Nuclei (%) (U2OS; [10]): 65% | Population Hoechst High Intensity Objects (%) (U2OS; [10]): 9% | Population Membrane Permeable-Phenotype (%) (U2OS; [10]): 4% | Population Mitochondria Different-Phenotype (%) (U2OS; [10]): 17% | Population Mitotic Cells (%) (U2OS; [10]): 60% | Population Normal (%) (U2OS; [10]): 90% | Population Pyknosed Nuclei (%) (U2OS; [10]): 14% | Population Tubulin-Different-Phenotype (%) (U2OS; [10]): 13% | Total Cell Count (U2OS; [10]): 113 | Population Apoptotic (%) (U2OS; [11]): 62% | Population Fragmented Nuclei (%) (U2OS; [11]): 19% | Population Healthy Nuclei (%) (U2OS; [11]): 32% | Population Hoechst High Intensity Objects (%) (U2OS; [11]): 18% | Population Membrane Permeable-Phenotype (%) (U2OS; [11]): 8% | Population Mitochondria Different-Phenotype (%) (U2OS; [11]): 76% | Population Mitotic Cells (%) (U2OS; [11]): 37% | Population Normal (%) (U2OS; [11]): 81% | Population Pyknosed Nuclei (%) (U2OS; [11]): 48% | Population Tubulin-Different-Phenotype (%) (U2OS; [11]): 63% | Total Cell Count (U2OS; [11]): 175 | Population Apoptotic (%) (U2OS; [12]): 48% | Population Fragmented Nuclei (%) (U2OS; [12]): 9% | Population Healthy Nuclei (%) (U2OS; [12]): 40% | Population Hoechst High Intensity Objects (%) (U2OS; [12]): 12% | Population Membrane Permeable-Phenotype (%) (U2OS; [12]): 21% | Population Mitochondria Different-Phenotype (%) (U2OS; [12]): 78% | Population Mitotic Cells (%) (U2OS; [12]): 51% | Population Normal (%) (U2OS; [12]): 87% | Population Pyknosed Nuclei (%) (U2OS; [12]): 50% | Population Tubulin-Different-Phenotype (%) (U2OS; [12]): 53% | Total Cell Count (U2OS; [12]): 133 | Growth Rate (HEK-293T; 0 h, replicate number 1, timepoint 0 hours): 0 | Growth Rate (HEK-293T; 6 h, replicate number 1, timepoint 6 hours): 1 | Growth Rate (HEK-293T; 6 h, replicate number 2, timepoint 6 hours): 0 | Growth Rate (HEK-293T; 12 h, replicate number 1, timepoint 12 hours): 1 | Growth Rate (HEK-293T; 12 h, replicate number 2, timepoint 12 hours): 0 | Growth Rate (HEK-293T; 18 h, replicate number 1, timepoint 18 hours): 0 | Growth Rate (HEK-293T; 24 h, replicate number 1, timepoint 24 hours): 0
